# Measured values from different studies.
# Target: Death-associated protein kinase 3 (DAPK3, Homo sapiens, UniProt O43293)
Compound,effect on,action,method,tested at,measurement,result
Cc1nn(C)cc1-c1nc2c(N3CCN(Cc4ccc(Cl)cc4)CC3)c(Cl)cnc2[nH]1,binding,,competition with immobilised ligand,1 µM,remaining binding,84%
COc1ncccc1-c1cnn2ccc(N3CCN(C(=O)OC(C)C)CC3)nc12,binding,,competition with immobilised ligand,1 µM,remaining binding,98%
O=c1[nH]c2ccccc2n1C1CCN(Cc2ccc(-c3[nH]c4cc5ncnc5cc4nc3-c3ccccc3)cc2)CC1,cell-free assay,,,0.5 µM,remaining signal,106%
Cn1cc(-c2cc(F)cc(N3CCn4c(cc5c4CCCC5)C3=O)c2CO)cc(Nc2ccc(N3CCN(C4COC4)CC3)cn2)c1=O,enzyme activity,inhibitor,,0.1 µM,inhibition,3%
CC(C)(C)c1cc(C=C(C#N)C#N)cc(Br)c1O,enzyme activity,inhibitor,,0.5 µM,remaining activity,96.4%
Nc1ncc(-c2nc(N3CCOCC3)nc(N3CCOCC3)n2)c(C(F)F)n1,binding,,competition with immobilised ligand,10 µM,remaining binding,80%
Cn1cncc1[C@](O)(COc1ccc(C#N)cc1-c1ccc(OC(F)(F)F)cc1)c1ccc(C#N)cc1,cell-free assay,,competition with immobilised ligand,1 µM,remaining binding,88%
Cn1cc(-c2cccc(N3CCc4c(sc5c4CC(C)(C)C5)C3=O)c2CO)cc(Nc2ccncn2)c1=O,enzyme activity,inhibitor,,1 µM,inhibition,-6%
